Experimental data taken from ChEMBL document CHEMBL3774321, “Systematic diversification of benzylidene heterocycles yields novel inhibitor scaffolds selective for Dyrk1A, Clk1 and CK2” (Eur J Med Chem, 2016).
Blank lines part the entries; values can stand above or below the compound they belong to. Active and inactive are the calls of the source. No cut-off for these calls is given here.

Experiments:
HEK293 = assay: Cytotoxicity against HEK293 cells up to 20 uM; format: cell-based; conditions: human
[1] = target: Serine/threonine-protein kinase 17A (Homo sapiens) (UniProt Q9UEE5); assay: Inhibition of STK17A (unknown origin) at 5 uM relative to control
[2] = target: Calcium/calmodulin-dependent protein kinase type II subunit alpha (Homo sapiens) (UniProt Q9UQM7); assay: Inhibition of full length recombinant human His-tagged CAMK2A expressed in baculovirus expression system at 1 uM by lantha screen kinase binding assay relative to control
[3] = target: Myosin light chain kinase, smooth muscle (Homo sapiens) (UniProt Q15746); assay: Inhibition of recombinant human GST-tagged MYLK expressed in baculovirus expression system at 1 uM by lantha screen kinase binding assay relative to control
Method in brief: (§1)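 Binding-displacement format: the compound competes with an Alexa Fluor-conjugated tracer for binding to the kinase ATP site, rather than a peptide phosphorylation read-out.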

[4] = target: MAP kinase-interacting serine/threonine-protein kinase 2 (Homo sapiens) (UniProt Q9HBH9); assay: Inhibition of full length recombinant human N-terminal GST-tagged MKNK2 expressed in insect cells at 1 uM by lantha screen kinase binding assay relative to control; method in brief: as §1
[5] = target: MAP kinase-interacting serine/threonine-protein kinase 1 (Homo sapiens) (UniProt Q9BUB5); assay: Inhibition of full length recombinant human N-terminal GST-tagged MKNK1 expressed in insect cells at 1 uM by lantha screen kinase binding assay relative to control; method in brief: as §1
[6] = target: Receptor-interacting serine/threonine-protein kinase 2 (Homo sapiens) (UniProt O43353); assay: Inhibition of recombinant human His-tagged RIPK2 expressed in baculovirus expression system at 1 uM by lantha screen kinase binding assay relative to control; method in brief: as §1
[7] = target: Activin receptor type-1 (Homo sapiens) (UniProt Q04771); assay: Inhibition of recombinant human GST-tagged ACVR1 expressed in baculovirus expression system at 1 uM by lantha screen kinase binding assay relative to control; method in brief: as §1
[8] = target: Serine/threonine-protein kinase 26 (Homo sapiens) (UniProt Q9P289); assay: Inhibition of full length recombinant human GST-tagged MST4 expressed in baculovirus expression system at 1 uM by lantha screen kinase binding assay relative to control
[9] = target: Tyrosine-protein kinase ABL1 (Homo sapiens) (UniProt P00519); assay: Inhibition of recombinant human His-tagged ABL1 expressed in baculovirus expression system at 1 uM by lantha screen kinase binding assay relative to control; method in brief: as §1
[10] = target: Proto-oncogene tyrosine-protein kinase ROS (Homo sapiens) (UniProt P08922); assay: Inhibition of recombinant human GST-tagged ROS1 expressed in baculovirus expression system at 1 uM by lantha screen kinase binding assay relative to control; method in brief: as §1
[11] = target: Casein kinase I isoform delta (Homo sapiens) (UniProt P48730); assay: Inhibition of full length recombinant human GST-tagged CSNK1D expressed in baculovirus expression system at 1 uM by lantha screen kinase binding assay relative to control
[12] = target: Casein kinase I isoform gamma-3 (Homo sapiens) (UniProt Q9Y6M4); assay: Inhibition of full length recombinant human GST-tagged CSNK1G3 expressed in baculovirus expression system at 1 uM by lantha screen kinase binding assay relative to control
[13] = target: Serine/threonine-protein kinase 17A (Homo sapiens) (UniProt Q9UEE5); assay: Inhibition of STK17A (unknown origin) at 1 uM relative to control
[14] = target: Serine/threonine-protein kinase 17A (Homo sapiens, UniProt Q9UEE5); assay: Inhibition of STK17A (unknown origin)
[15] = target: Serine/threonine-protein kinase pim-1 (Homo sapiens, UniProt P11309); assay: Inhibition of PIM1 (unknown origin)
Method in brief: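 Calculated from means of duplicates differing by less than 7%.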

[16] = target: T1, Dual specificity protein kinase CLK3 (Homo sapiens, UniProt P49761); assay: Inhibition of recombinant human GST-tagged CLK3 expressed in baculovirus expression system by lantha screen kinase binding assay; method in brief: as §1
[17] = target: Dual specificity tyrosine-phosphorylation-regulated kinase 4 (Homo sapiens) (UniProt Q9NR20); assay: Inhibition of full length recombinant human GST-tagged DYRK4 expressed in baculovirus expression system at 1 uM by lantha screen kinase binding assay relative to control
[18] = target: Mitogen-activated protein kinase 8 (Homo sapiens) (UniProt P45983); assay: Inhibition of full length recombinant human His-tagged MAPK8 expressed in baculovirus expression system at 1 uM by lantha screen kinase binding assay relative to control; method in brief: as §1
[19] = target: Serine/threonine-protein kinase pim-2 (Homo sapiens) (UniProt Q9P1W9); assay: Inhibition of full length recombinant human GST-tagged PIM2 expressed in baculovirus expression system at 1 uM by lantha screen kinase binding assay relative to control
[20] = target: Myosin light chain kinase 2, skeletal/cardiac muscle (Homo sapiens, UniProt Q9H1R3); assay: Inhibition of full length recombinant human N-terminal GST-tagged skeletal MYLK2 expressed in baculovirus expression system at 5 uM by lantha screen kinase binding assay relative to control; method in brief: as §1
[21] = target: Serine/threonine-protein kinase 26 (Homo sapiens) (UniProt Q9P289); assay: Inhibition of full length recombinant human GST-tagged MST4 expressed in baculovirus expression system at 5 uM by lantha screen kinase binding assay relative to control
[22] = target: cAMP-dependent protein kinase catalytic subunit alpha (Homo sapiens) (UniProt P17612); assay: Inhibition of recombinant human His-tagged PRKACA expressed in Escherichia coli at 5 uM by lantha screen kinase binding assay relative to control; method in brief: as §1
[23] = target: Serine/threonine-protein kinase D2 (Homo sapiens) (UniProt Q9BZL6); assay: Inhibition of full length recombinant human GST-tagged PRKD2 expressed in baculovirus expression system at 5 uM by lantha screen kinase binding assay relative to control
[24] = target: BDNF/NT-3 growth factors receptor (Homo sapiens) (UniProt Q16620); assay: Inhibition of recombinant human His-tagged NTRK2 expressed in baculovirus expression system at 5 uM by lantha screen kinase binding assay relative to control; method in brief: as §1
[25] = target: T1, Dual specificity protein kinase CLK3; assay: Inhibition of recombinant human GST-tagged CLK3 expressed in baculovirus expression system at 5 uM by lantha screen kinase binding assay relative to control; method in brief: as §1
[26] = target: Dual specificity tyrosine-phosphorylation-regulated kinase 3 (Homo sapiens) (UniProt O43781); assay: Inhibition of full length recombinant human GST-tagged DYRK3 expressed in baculovirus expression system at 5 uM by lantha screen kinase binding assay relative to control
[27] = target: Mitogen-activated protein kinase 14 (Homo sapiens) (UniProt Q16539); assay: Inhibition of full length recombinant human GST-tagged MAPK14 expressed in Escherichia coli at 5 uM by lantha screen kinase binding assay relative to control
[28] = target: Serine/threonine-protein kinase pim-2 (Homo sapiens) (UniProt Q9P1W9); assay: Inhibition of full length recombinant human GST-tagged PIM2 expressed in baculovirus expression system at 5 uM by lantha screen kinase binding assay relative to control
[29] = target: Calcium/calmodulin-dependent protein kinase type II subunit alpha (Homo sapiens) (UniProt Q9UQM7); assay: Inhibition of full length recombinant human His-tagged CAMK2A expressed in baculovirus expression system at 5 uM by lantha screen kinase binding assay relative to control

Chain of Serine/threonine-protein kinase 17A (Homo sapiens) (Q9UEE5 whole entry): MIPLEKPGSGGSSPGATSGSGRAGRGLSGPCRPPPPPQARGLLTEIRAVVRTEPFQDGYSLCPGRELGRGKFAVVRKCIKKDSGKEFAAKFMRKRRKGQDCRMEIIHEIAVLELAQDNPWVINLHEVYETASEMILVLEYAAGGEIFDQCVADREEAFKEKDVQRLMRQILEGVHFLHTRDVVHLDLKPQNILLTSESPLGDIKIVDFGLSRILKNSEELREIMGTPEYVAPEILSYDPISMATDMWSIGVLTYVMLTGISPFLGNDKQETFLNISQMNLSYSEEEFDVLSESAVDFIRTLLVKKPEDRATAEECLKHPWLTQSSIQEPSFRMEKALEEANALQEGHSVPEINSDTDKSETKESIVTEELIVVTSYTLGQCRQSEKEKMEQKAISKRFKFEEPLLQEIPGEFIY
Chain of Calcium/calmodulin-dependent protein kinase type II subunit alpha (Homo sapiens) (Q9UQM7 whole entry): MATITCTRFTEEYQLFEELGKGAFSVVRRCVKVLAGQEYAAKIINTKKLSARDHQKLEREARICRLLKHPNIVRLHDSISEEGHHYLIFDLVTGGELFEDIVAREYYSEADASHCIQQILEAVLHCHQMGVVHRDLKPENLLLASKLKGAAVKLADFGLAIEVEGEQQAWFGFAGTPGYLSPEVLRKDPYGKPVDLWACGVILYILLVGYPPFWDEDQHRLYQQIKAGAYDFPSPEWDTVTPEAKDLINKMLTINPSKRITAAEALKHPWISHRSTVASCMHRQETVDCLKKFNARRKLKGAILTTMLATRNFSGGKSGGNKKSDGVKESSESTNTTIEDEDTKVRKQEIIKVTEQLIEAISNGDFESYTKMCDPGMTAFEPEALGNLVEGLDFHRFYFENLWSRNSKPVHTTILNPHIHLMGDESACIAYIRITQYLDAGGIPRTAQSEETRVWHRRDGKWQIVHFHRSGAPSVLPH
Chain of Serine/threonine-protein kinase pim-2 (Homo sapiens) (Q9P1W9 whole entry, looked up): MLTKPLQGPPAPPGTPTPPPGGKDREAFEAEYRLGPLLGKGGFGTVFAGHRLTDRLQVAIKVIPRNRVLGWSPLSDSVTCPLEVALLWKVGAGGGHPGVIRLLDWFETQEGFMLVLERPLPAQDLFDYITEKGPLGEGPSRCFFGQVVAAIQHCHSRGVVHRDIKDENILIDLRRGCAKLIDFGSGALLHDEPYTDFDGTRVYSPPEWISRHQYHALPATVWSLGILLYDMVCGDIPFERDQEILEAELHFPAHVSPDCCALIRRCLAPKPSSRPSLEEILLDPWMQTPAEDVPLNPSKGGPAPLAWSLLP
Chain of Serine/threonine-protein kinase 26 (Homo sapiens) (Q9P289 2-416 limits assumed): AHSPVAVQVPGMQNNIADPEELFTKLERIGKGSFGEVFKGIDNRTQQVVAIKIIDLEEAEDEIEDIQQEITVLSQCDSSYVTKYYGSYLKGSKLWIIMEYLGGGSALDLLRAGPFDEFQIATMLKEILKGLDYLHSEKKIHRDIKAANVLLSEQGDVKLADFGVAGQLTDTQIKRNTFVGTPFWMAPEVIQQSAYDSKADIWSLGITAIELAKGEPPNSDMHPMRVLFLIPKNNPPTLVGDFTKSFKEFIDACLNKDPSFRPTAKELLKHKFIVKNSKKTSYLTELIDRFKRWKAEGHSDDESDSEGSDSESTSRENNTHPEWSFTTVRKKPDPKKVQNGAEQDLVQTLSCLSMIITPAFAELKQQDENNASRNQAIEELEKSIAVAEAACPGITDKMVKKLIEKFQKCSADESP
Chain of Activin receptor type-1 (Homo sapiens) (Q04771 whole entry): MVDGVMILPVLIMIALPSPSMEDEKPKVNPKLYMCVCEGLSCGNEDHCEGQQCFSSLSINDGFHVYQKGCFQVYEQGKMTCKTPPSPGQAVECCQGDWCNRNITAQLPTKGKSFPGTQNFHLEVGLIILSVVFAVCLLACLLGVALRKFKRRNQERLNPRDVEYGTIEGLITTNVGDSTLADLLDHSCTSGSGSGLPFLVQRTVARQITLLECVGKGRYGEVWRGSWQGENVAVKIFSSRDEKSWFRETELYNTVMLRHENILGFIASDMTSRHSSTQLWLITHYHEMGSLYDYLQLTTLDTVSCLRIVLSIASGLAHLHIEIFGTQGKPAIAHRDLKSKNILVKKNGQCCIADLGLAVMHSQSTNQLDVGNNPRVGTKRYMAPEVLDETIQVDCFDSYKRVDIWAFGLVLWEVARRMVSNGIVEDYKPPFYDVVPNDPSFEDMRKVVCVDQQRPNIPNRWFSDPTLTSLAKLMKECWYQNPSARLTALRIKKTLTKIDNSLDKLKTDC
Chain of Serine/threonine-protein kinase 17A (Q9UEE5 whole entry): as the sequence (Q9UEE5 whole entry) above
Chain of BDNF/NT-3 growth factors receptor (Homo sapiens) (Q16620 32-822 limits assumed): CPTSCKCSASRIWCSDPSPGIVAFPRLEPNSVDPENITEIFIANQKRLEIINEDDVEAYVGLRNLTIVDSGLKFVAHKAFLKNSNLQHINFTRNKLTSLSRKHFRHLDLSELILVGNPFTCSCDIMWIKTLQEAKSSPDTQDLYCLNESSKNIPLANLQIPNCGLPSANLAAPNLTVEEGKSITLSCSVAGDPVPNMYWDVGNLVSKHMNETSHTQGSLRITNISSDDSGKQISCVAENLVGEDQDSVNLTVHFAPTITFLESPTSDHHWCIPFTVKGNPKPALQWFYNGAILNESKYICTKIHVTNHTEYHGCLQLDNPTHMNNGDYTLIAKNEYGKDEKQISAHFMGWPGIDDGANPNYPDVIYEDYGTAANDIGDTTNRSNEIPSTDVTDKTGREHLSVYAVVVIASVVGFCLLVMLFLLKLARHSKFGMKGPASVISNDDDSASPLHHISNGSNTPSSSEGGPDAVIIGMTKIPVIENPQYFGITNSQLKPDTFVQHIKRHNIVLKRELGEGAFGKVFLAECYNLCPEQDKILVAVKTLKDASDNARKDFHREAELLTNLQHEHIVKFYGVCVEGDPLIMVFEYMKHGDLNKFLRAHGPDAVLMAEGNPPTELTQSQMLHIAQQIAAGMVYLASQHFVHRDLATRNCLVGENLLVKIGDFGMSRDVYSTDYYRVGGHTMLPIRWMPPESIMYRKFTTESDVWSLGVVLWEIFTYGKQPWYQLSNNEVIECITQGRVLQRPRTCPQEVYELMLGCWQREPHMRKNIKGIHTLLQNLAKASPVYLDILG
Chain of Mitogen-activated protein kinase 14 (Homo sapiens) (Q16539 whole entry): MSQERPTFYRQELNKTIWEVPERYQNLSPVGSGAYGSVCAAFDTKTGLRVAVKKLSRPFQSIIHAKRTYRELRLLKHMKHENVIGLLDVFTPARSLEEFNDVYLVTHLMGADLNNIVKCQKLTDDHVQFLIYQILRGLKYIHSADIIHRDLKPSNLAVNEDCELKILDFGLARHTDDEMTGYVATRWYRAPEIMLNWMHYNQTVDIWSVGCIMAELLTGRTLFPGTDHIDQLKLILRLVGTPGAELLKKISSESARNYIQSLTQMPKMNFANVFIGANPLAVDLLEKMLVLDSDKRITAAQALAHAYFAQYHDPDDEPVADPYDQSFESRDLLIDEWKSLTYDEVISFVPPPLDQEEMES
Chain of MAP kinase-interacting serine/threonine-protein kinase 1 (Homo sapiens) (Q9BUB5 whole entry, looked up): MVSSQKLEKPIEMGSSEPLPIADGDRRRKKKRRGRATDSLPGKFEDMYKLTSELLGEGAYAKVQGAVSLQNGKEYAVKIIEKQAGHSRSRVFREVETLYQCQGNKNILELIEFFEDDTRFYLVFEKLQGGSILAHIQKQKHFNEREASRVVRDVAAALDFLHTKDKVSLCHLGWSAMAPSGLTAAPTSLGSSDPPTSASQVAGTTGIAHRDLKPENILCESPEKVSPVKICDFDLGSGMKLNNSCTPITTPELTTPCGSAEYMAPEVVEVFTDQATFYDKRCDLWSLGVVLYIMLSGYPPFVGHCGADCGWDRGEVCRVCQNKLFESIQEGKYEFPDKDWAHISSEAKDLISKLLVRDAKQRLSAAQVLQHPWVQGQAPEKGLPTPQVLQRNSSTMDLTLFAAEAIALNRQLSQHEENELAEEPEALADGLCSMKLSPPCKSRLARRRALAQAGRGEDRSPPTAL
Chain of Mitogen-activated protein kinase 8 (Homo sapiens) (P45983 whole entry): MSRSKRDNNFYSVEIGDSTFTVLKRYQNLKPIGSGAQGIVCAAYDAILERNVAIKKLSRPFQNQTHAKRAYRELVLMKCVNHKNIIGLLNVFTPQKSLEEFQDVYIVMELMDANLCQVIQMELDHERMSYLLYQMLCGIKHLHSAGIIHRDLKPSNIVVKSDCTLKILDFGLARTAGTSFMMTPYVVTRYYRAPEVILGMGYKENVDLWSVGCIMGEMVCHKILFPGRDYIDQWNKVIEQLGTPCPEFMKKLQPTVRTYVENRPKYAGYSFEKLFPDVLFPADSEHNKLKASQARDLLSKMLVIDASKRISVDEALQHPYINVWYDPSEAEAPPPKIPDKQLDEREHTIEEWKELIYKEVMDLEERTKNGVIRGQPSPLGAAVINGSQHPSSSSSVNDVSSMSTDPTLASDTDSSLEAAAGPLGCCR
Chain of Myosin light chain kinase 2, skeletal/cardiac muscle (Q9H1R3 whole entry): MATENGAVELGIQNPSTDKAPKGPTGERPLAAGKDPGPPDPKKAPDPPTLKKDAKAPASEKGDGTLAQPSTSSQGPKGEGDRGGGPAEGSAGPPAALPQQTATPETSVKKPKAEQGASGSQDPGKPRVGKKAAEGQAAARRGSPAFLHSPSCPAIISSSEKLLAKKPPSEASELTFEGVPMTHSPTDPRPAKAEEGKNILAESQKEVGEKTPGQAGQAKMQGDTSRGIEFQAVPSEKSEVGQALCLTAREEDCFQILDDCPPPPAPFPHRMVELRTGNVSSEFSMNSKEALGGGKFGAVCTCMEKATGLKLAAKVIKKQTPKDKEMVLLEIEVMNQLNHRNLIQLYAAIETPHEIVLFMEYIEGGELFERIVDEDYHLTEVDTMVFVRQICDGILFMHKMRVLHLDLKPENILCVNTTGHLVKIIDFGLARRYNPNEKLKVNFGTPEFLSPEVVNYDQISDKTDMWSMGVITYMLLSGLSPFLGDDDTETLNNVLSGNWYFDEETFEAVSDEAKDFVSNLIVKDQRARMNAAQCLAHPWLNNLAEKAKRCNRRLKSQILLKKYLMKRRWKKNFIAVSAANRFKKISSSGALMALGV

Structure (SMILES): O=C1OCC/C1=C\c1ccc2ncsc2c1
- Activity (HEK293): Non-toxic

- inhibition [1]: 28%
Structure (SMILES): CC1C/C(=C\c2ccc3c(c2)CCO3)C(=O)O1 (stereo not given)

- inhibition [2]: 7%
- inhibition [3]: 48%
- inhibition [4]: 34%
- inhibition [5]: 44%
- inhibition [6]: 83%
- inhibition [7]: 37%
- inhibition [8]: inactive
- inhibition [9]: 14%
- inhibition [10]: 5%
- inhibition [11]: 11%
- inhibition [12]: 17%
- inhibition [13]: 97%
- IC50 [14]: 12.8 nM
- IC50 [15]: 103 nM
- IC50 [16]: 86.6 nM
- inhibition [17]: 39%
- inhibition [18]: 7%
- inhibition [19]: 31%
Structure (SMILES): O=C1NC(=S)S/C1=C\c1ccc2ncccc2c1

- inhibition [20]: inactive
- inhibition [21]: inactive
- inhibition [22]: inactive
- inhibition [23]: inactive
- inhibition [24]: inactive
- inhibition [25]: 44%
- inhibition [26]: 7%
- inhibition [27]: inactive
- inhibition [28]: inactive
- inhibition [29]: inactive
Structure (SMILES): O=C1NC(=S)S/C1=C\c1ccc2ncsc2c1
